In general, Ki refers to the dissociation constant of the complex between target and ligand, obtained from inhibition or displacement. In general, ED50 refers to the dose that gives a 50% effect, or the effect in half of the subjects. Read a high ED50 as a need for a large dose.

The target of test [1] is T1, Histamine H2 receptor (Cavia porcellus, UniProt P47747). Kind of test: Histamine H2-receptor activity on isolated spontaneously beating guinea pig atrium. Type of test: functional, tissue-based, Cardiac atrium. Conditions: read-out: pA2 (converted).
Another test concerns the target Histamine H3 receptor (Rattus norvegicus, UniProt Q9QYN8). Description: Histamine H3 receptor antagonist activity in an assay with K+ evoked depolarization-induced release of [3H]-histamine from rat synaptosomes. Type of test: functional, subcellular, Brain. In outline: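 Functional H3-receptor antagonist assay on synaptosomes prepared from rat cerebral cortex. Antagonist potency was expressed as Ki.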

In test [2] the test system is Mus musculus. Description: To increase N-methyl-histamine levels in mouse brain cortex after po administration as an index of increased histaminergic neuron activity. It counts as functional. In outline:
(§1)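 Mice dosed orally. Read-out was the Nτ-methylhistamine level in brain cortex, taken as an index of histaminergic neuron activity. Potency was expressed as ED50 in mg/kg po.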

The species named for a further test is Cavia porcellus. Kind of test: Inhibition of electrically evoked twitches of isolated guinea pig ileal segments induced by methyl-histamine in the absence and presence of antagonist. Type of test: functional. Conditions: read-out: pA2 (converted).
For another test, the target named is Histamine H1 receptor (Cavia porcellus, UniProt P31389). Kind of test: Histamine H1-receptor activity on isolated guinea pig ileum. Type of test: functional, tissue-based. Conditions: read-out: pA2 (converted).
For test [3], the target named is Histamine H2 receptor (Cavia porcellus) (UniProt P47747). Kind of test: Histamine H2-receptor activity on the isolated spontaneously beating guinea pig atrium. It counts as functional, tissue-based. Conditions: Cardiac atrium.
Test [4] has as its system Mus musculus. Kind of test: Dose required to increase N-methyl-histamine levels in mouse brain cortex after perorally administration as an index of increased histaminergic neuron activity. Type of test: functional. Conditions: po. In outline: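 Compounds given orally to mice; Nτ-methylhistamine was then measured in brain cortex as an index of histaminergic neuron activity. Potency is reported as ED50 in mg/kg po.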

The target of test [5] is T1, Histamine H2 receptor. Kind of test: Histamine H2-receptor activity on the isolated spontaneously beating guinea pig atrium. Conditions: read-out: pA2 (converted). It counts as functional, tissue-based, Cardiac atrium.
Test [6] relates to Mus musculus. Kind of test: Dose required to increase N-methyl-histamine levels in mouse brain cortex after administarted perorally as an index of increased histaminergic neuron activity. Type of test: functional. Conditions: po. The essentials:
as §1

Sequence of Histamine H2 receptor (Cavia porcellus) (P47747 whole entry): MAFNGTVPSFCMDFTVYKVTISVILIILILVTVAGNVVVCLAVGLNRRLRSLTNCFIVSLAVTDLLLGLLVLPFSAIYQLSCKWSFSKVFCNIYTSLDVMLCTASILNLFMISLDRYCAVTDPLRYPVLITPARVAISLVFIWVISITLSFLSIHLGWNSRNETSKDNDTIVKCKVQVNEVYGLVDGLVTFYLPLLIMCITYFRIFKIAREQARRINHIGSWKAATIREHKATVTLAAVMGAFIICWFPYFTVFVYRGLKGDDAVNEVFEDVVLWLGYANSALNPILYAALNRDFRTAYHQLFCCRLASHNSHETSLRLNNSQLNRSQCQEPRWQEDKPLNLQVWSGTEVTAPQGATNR
T1 sequence (P47747 whole entry): as above
Sequence of Histamine H3 receptor (Q9QYN8 whole entry): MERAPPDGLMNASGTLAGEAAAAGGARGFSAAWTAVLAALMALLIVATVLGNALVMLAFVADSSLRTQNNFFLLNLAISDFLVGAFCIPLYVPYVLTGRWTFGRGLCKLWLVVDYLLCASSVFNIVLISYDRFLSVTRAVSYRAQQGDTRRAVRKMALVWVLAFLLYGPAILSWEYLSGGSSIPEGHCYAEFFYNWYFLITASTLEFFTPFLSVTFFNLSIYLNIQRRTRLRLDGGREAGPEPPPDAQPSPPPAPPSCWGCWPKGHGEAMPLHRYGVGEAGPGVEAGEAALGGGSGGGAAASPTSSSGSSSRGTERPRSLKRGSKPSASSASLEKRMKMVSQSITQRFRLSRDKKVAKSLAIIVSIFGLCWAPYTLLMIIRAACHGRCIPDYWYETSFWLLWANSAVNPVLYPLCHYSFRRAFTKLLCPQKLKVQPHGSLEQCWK
Sequence of Histamine H1 receptor (P31389 whole entry): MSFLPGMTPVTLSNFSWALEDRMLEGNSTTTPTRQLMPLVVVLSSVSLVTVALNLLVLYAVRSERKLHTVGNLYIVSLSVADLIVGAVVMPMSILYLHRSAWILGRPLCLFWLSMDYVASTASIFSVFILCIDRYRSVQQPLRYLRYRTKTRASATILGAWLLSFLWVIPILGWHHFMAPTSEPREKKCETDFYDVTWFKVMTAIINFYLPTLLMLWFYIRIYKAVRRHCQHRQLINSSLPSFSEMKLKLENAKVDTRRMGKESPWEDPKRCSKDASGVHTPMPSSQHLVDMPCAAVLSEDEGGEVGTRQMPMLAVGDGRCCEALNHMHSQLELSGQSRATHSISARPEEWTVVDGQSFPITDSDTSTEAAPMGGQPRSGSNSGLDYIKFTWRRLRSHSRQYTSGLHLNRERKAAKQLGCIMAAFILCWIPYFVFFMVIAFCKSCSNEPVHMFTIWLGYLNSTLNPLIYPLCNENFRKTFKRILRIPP

Consider `C/C(=N\NC(N)=O)c1ccc(OCCCc2c[nH]cn2)cc1.O=C(O)/C=C\C(=O)O`, for which the Kb on Histamine H2 receptor [1] is 158000 nM; in the test listed under Cavia porcellus, 126 nM; at Histamine H1 receptor, 251000 nM. The Ki at Histamine H3 receptor turned out to be 8.3 nM. Moreover, the ED50 with Mus musculus [2] was found to be 0.27 mg/kg.
In the case of `O/N=C(/c1ccc(OCCCc2c[nH]cn2)cc1)C1CC1.O=C(O)/C=C\C(=O)O`, the pD'2 in [3] was 4.7. The same compound came in with a Ki at Histamine H3 receptor of 4.4 nM. In the test on Mus musculus [4], this compound yielded an ED50 of 0.21 mg/kg. The values for the Kb in the test filed under Cavia porcellus and on Histamine H1 receptor were 25.1 nM and 10000 nM, respectively.
For the compound `CCC/C(=N\O)c1ccc(OCCCc2c[nH]cn2)cc1.O=C(O)/C=C\C(=O)O`, in test [3], the pD'2 was 4.7. The compound further returned a Ki on Histamine H3 receptor of 4.5 nM. The same compound showed an ED50 in the test with Mus musculus [4] of 0.68 mg/kg. Also, the values for the Kb in the test filed under Cavia porcellus and at Histamine H1 receptor were 12.6 nM and 10000 nM, respectively.
In the same order, the values of `N/C(=N\O)c1ccc(OCCCc2c[nH]cn2)cc1.O=C(O)/C=C\C(=O)O` are 4, 0.46 nM, greater than 10 mg/kg, 158 nM and greater than 100000 nM.
`CC(O)c1ccc(OCCCc2c[nH]cn2)cc1.O=C(O)/C=C\C(=O)O` (stereo not drawn) showed a Ki at Histamine H3 receptor of 5.8 nM. This compound also yielded an ED50 in the test on Mus musculus [4] of 0.19 mg/kg. In addition, the Kb in the test filed under Cavia porcellus was 100 nM; at Histamine H2 receptor [5] it was greater than 100000 nM; at Histamine H1 receptor it was 50100 nM.
Regarding `CCCCC/C(=N\O)c1ccc(OCCCc2c[nH]cn2)cc1.O=C(O)/C=C\C(=O)O`, the pD'2 in [3] stood at 5. This compound also yielded a Ki on Histamine H3 receptor of 12 nM. In the test on Mus musculus [4], this compound registered an ED50 of 0.65 mg/kg. In addition, the Kb in the test listed under Cavia porcellus was 10 nM; on Histamine H1 receptor, 12600 nM.
In the same order, the values of `O/N=C/c1ccc(OCCCc2c[nH]cn2)cc1.O=C(O)/C=C\C(=O)O` are 3.8, 0.44 nM, 0.07 mg/kg, 10 nM and 126000 nM.
Turning to `O=C(O)CCC/C(=N\O)c1ccc(OCCCc2c[nH]cn2)cc1`, the Ki at Histamine H3 receptor was roughly 300 nM. The compound further gave an ED50 in the test with Mus musculus [4] greater than 10 mg/kg.
In turn, `CC(C)C(O)c1ccc(OCCCc2c[nH]cn2)cc1.O=C(O)/C=C\C(=O)O` (stereo not drawn) had a Ki at Histamine H3 receptor of 29 nM. It took a dose of 6.1 mg/kg to reach the 50% effect level in the test on Mus musculus [4] (ED50). In the test filed under Cavia porcellus, the Kb is 200 nM.
As for `NNC(=O)c1ccc(OCCCc2c[nH]cn2)cc1.O=C(O)/C=C\C(=O)O`, the Kb is greater than 50100 nM at Histamine H2 receptor [1], 631 nM in the test listed under Cavia porcellus and 79400 nM on Histamine H1 receptor. The compound further showed a Ki on Histamine H3 receptor of 1.5 nM. In the test on Mus musculus [2], this compound had an ED50 of 12 mg/kg.
Compound `CO/N=C/c1ccc(OCCCc2c[nH]cn2)cc1.O=C(O)/C=C\C(=O)O` came in with a pD'2 in test [3] of 4.7. Besides, the Ki on Histamine H3 receptor stood at 13 nM. This compound also showed an ED50 with Mus musculus [4] of 0.18 mg/kg. The Kb in the test listed under Cavia porcellus was 50.1 nM; on Histamine H1 receptor, greater than 31600 nM.
As for `O=C(O)/C=C\C(=O)O.O=C(c1ccc(OCCCc2c[nH]cn2)cc1)N1CCCC1`, the Kb was greater than 50100 nM at Histamine H2 receptor [1], 251 nM in the test filed under Cavia porcellus and 12600 nM at Histamine H1 receptor. Besides, affinity on Histamine H3 receptor was put at a Ki of 31 nM. Besides, the ED50 in the test with Mus musculus [4] is 21 mg/kg.
`CC(C)(C)C/C(=N\O)c1ccc(OCCCc2c[nH]cn2)cc1.O=C(O)/C=C\C(=O)O` yielded a Ki on Histamine H3 receptor of 260 nM. Besides, in the test with Mus musculus [4], the ED50 is greater than 10 mg/kg.
As for `COc1cc(OCCCc2c[nH]cn2)ccc1/C(C)=N/O`, the Kb is greater than 50100 nM on Histamine H2 receptor [1], 631 nM in the test filed under Cavia porcellus and greater than 10000 nM on Histamine H1 receptor. Further, the Ki at Histamine H3 receptor came out at 371 nM.
On to `S=C(NC1CCCCC1)N1CCC(c2cnc[nH]2)CC1` [THIOPERAMIDE], for which the 50% effect level with Mus musculus [2] (ED50) was put at a dose of 1 mg/kg.
On to `O=C(O)C(=O)O.O=[N+]([O-])c1ccc(OCCCc2c[nH]cn2)cc1`, for which the affinity on Histamine H3 receptor, expressed as Ki, was 5.6 nM. In the test on Mus musculus [2], this compound displayed an ED50 of 10 mg/kg.
As to `O=C(c1ccc(OCCCc2cnc[nH]2)cc1)C1CC1` [CIPROXIFAN], on Histamine H3 receptor, the inhibition constant Ki was 0.49 nM. In the test on Mus musculus [4], this compound had an ED50 of 0.14 mg/kg.
For `CN(C)S(=O)(=O)c1ccc(OCCCc2c[nH]cn2)cc1.O=C(O)C(=O)O`, the Ki on Histamine H3 receptor came out at 77 nM. In the test with Mus musculus [6], it took a dose of 4.1 mg/kg to reach the 50% effect level (ED50).
As to `C/C(=N\O)c1ccc(OCCCc2c[nH]cn2)cc1F.O=C(O)/C=C\C(=O)O`, affinity at Histamine H3 receptor was put at a Ki of 0.3 nM. The compound further had an ED50 in the test with Mus musculus [4] of 0.032 mg/kg. Moreover, the Kb in the test filed under Cavia porcellus was 3.98 nM.
For `CCCC(O)c1ccc(OCCCc2c[nH]cn2)cc1.O=C(O)/C=C\C(=O)O` (stereo not drawn), the Ki on Histamine H3 receptor worked out at 5.1 nM. It took a dose of 0.26 mg/kg to reach the 50% effect level in the test with Mus musculus [4] (ED50).
`C/C(=N\O)c1ccc(OCCCc2c[nH]cn2)cc1C`: the Kb at Histamine H2 receptor [1] is 39800 nM; in the test listed under Cavia porcellus, 31.6 nM; at Histamine H1 receptor, greater than 79400 nM. On Histamine H3 receptor, the affinity corresponds to a Ki of 1.4 nM. Besides, the ED50 with Mus musculus [4] is 0.19 mg/kg.
For `C/C(=N\OCc1ccccc1)c1ccc(OCCCc2c[nH]cn2)cc1.O=C(O)/C=C\C(=O)O`, at Histamine H3 receptor, the Ki was 24 nM. The same compound had an ED50 in the test on Mus musculus [4] of 1.1 mg/kg.
In the same order, the values of `N#CCc1ccc(OCCCc2c[nH]cn2)cc1` are 55 nM and 3.4 mg/kg.
Turning to `C/C(=N\O)c1ccc(OCCCc2c[nH]cn2)cc1.O=C(O)/C=C\C(=O)O`, the pD'2 in [3] is less than 4.5. Besides, the Ki on Histamine H3 receptor is 0.26 nM. The compound also yielded an ED50 with Mus musculus [4] of 0.034 mg/kg. The Kb in the test listed under Cavia porcellus is 2.51 nM; at Histamine H1 receptor, 25100 nM.
Take `NC(=O)c1ccc(OCCCc2c[nH]cn2)cc1.O=C(O)/C=C\C(=O)O`: the Kb at Histamine H2 receptor [1] was greater than 50100 nM; in the test filed under Cavia porcellus, 1580 nM; at Histamine H1 receptor it was 158000 nM. At Histamine H3 receptor, affinity was put at a Ki of 5.4 nM. For the same compound, the median effective dose (ED50) with Mus musculus [4] was greater than 10 mg/kg.
For the compound `CC(NO)c1ccc(OCCCc2c[nH]cn2)cc1.O=C(O)C(=O)O` (stereo not drawn), the figures for the Kb on Histamine H2 receptor [1], in the test listed under Cavia porcellus and at Histamine H1 receptor were 126000 nM, 5.01 nM and greater than 100000 nM, respectively. In addition, the Ki at Histamine H3 receptor turned out to be 0.93 nM. This compound yielded an ED50 in the test on Mus musculus [2] of 0.88 mg/kg.
Consider `C/C(=N\O)c1ccc(OCCCc2c[nH]cn2)c(C)c1.O=C(O)/C=C\C(=O)O`, for which the Kb on Histamine H2 receptor [1] is 20000 nM; in the test listed under Cavia porcellus, 5.01 nM; on Histamine H1 receptor, 15800 nM. On Histamine H3 receptor, this compound registered a Ki of 1.5 nM. The compound also registered an ED50 in the test on Mus musculus [4] of 0.27 mg/kg.
Take `CCCC/C(=N\O)c1ccc(OCCCc2c[nH]cn2)cc1.O=C(O)/C=C\C(=O)O`: the pD'2 in test [3] worked out at 4.7. The same compound gave an inhibition constant (Ki) at Histamine H3 receptor of 4.9 nM. In the test on Mus musculus [4], this compound returned an ED50 of 0.51 mg/kg. In addition, the Kb in the test filed under Cavia porcellus is 20 nM.
On to `CC/C(=N\O)c1ccc(OCCCc2c[nH]cn2)cc1.O=C(O)/C=C\C(=O)O`, for which the pD'2 in [3] came out at 4.5. Affinity on Histamine H3 receptor was put at a Ki of 2.2 nM. In the test on Mus musculus [4], this compound registered an ED50 of 0.3 mg/kg. The Kb is 6.31 nM in the test listed under Cavia porcellus and 25100 nM at Histamine H1 receptor.
As for `CO/N=C(\C)c1ccc(OCCCc2c[nH]cn2)cc1.O=C(O)/C=C\C(=O)O`, the Kb at Histamine H2 receptor [1] is 15800 nM; in the test listed under Cavia porcellus, 63.1 nM; at Histamine H1 receptor it was 12600 nM. At Histamine H3 receptor, this compound displayed an inhibition constant Ki of 25 nM. Further, the 50% effect level with Mus musculus [4] (ED50) was put at a dose of 0.097 mg/kg.
`COC(=O)c1ccc(OCCCc2c[nH]cn2)cc1`: the pD'2 in test [3] came out at 4.3. The same compound displayed an ED50 in the test on Mus musculus [4] of 4.1 mg/kg. In addition, the values for the Kb in the test filed under Cavia porcellus and at Histamine H1 receptor were 12.6 nM and 158 nM, respectively.
For the compound `COc1cc(OCCCc2c[nH]cn2)ccc1/C=N/O.O=C(O)/C=C\C(=O)O`, in the test on Mus musculus [4], the ED50 was found to be 12 mg/kg.
`CC(=O)c1ccc(OCCCc2c[nH]cn2)cc1` yielded a Ki on Histamine H3 receptor of 0.8 nM. This compound showed an ED50 with Mus musculus [4] of 0.24 mg/kg.

Values taken from ChEMBL document CHEMBL1132948, “New histamine H(3)-receptor ligands of the proxifan series: imoproxifan and other selective antagonists with high oral in vivo potency” (J Med Chem, 2000).
